# Assay outcomes deposited in PubChem by The Scripps Research Institute Molecular Screening Center.
# Shown are actives, neighbours in structure and some others; about 1.8% of the full set was active somewhere.
# MBD2 inh – blocks human MBD2 binding to methylated DNA | TR-FRET, MBD2 binding to methylated oligonucleotide | inhibition, % at 4.4 µM | hit rate 0.31% among 370,000 | Q9UBB5; in the data active = inhibition above about 13%
# TDP2 inh – TDP2 (human) inhibition, absorbance primary screen. O95551. recombinant TDP2, T5PNP hydrolysis, p-nitrophenol absorbance 415 nm. inhibition, % at 12.8 µM. hit rate 0.34% among 370,000. AID 720702;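 active = inhibition above the mean of all tested compounds plus 3 SD, set per campaign, cut at about 25% in these data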;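 note: 0% = DMSO with enzyme and 100% = buffer with substrate but no TDP2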
#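 Assay system: Recombinant human TDP2 | Quantity: 120 nM TDP2 per well | Incubation: 2 h at 37 °C | Signal: Epi absorbance | Evaluation: Percent inhibition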
# LEDGF integ inh – blocks HIV-1 LEDGF/p75-dependent DNA integration | TR-FRET IN-LEDGF/p75 DNA integration, Eu/Cy5 | AID 743269 | inhibition, % at 3.7 µM | hit rate 0.64% among 370,000;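 active = inhibition above the screen-wide mean plus 3 SD, cut at about 13% in these data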;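 note: signal is the Cy5 over europium emission ratio at 671 and 618 nm; 0% = plate median of compound wells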
# HCV core dimer – blocks dimerization of HCV core protein | AID 1899 | TR-FRET GST/Flag-core106 dimerization, 1536-well | inhibition, % at 5 µM | hit rate 0.33% among 300,000;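 active = inhibition above the mean of all tested compounds plus 3 SD, set per screening campaign, cut at about 45% in these data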
#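 test system = GST/Flag-tagged HCV core106 proteins | probe or stimulus = Eu donor and XL665 acceptor anti-tag antibodies | times = compound-protein-antibody incubation 4 h at 22.5 °C | signal = TR-FRET, excitation 340 nm, emission 617 and 671 nm | measure = percent inhibition of core106 dimerization signal | controls = wells lacking GST-core106 and wells with excess unlabelled core106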
# UHRF1 binding – UHRF1 methyl-DNA binding inhibition. UHRF1 binding to methylated oligo, TR-FRET. hit rate 0.75% among 370,000. Q96T88. inhibition, % at 4.4 µM. AID 687016; in the data active = inhibition above about 21%;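 note: UHRF1 SRA domain binding a hemimethylated CpG hairpin DNA probe; 0% = median of test compound wells and 100% = reference inhibitor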
# The depositor's hits bear a star; · = no result given; ! = a repeat was not active.
SMILES,MBD2 inh,TDP2 inh,LEDGF integ inh,HCV core dimer,UHRF1 binding
CC1CCN(S(=O)(=O)c2ccc3c(c2)c(=O)c(C(=O)N2CCCCC2)cn3C)CC1,-2.4,-5.6,-3.1,6.4,73.3*
OCC1(Cc2ccc(Cl)cc2)CCN(CCCc2ccccc2)CC1,-1.9,-5.5,-2.8,-7.1,-1.5
CCCCN(C(=O)c1cccc(-c2ccc(OC(C)=O)cc2)c1)c1c(N)n(CCC)c(=O)[nH]c1=O,-1.6,0.1,4.4,·,73.1*
C#Cc1ccc([C@@H]2C=C(C(=O)NCc3ccccc3)O[C@H](OCCCCO)C2)cc1,0.3,9.1,1.7,51.6*,0.5
Cc1cccc2c(N)c3c(nc12)CCCC3 (tested in a mixture with another compound),-2.7,5.5,0.3,·,4.0
Cc1cc(C)c2nc(-c3ccccn3)cc(C(=O)NCc3ccco3)c2c1,-0.1,-0.3,2.6,68.9*,-3.0
O=C(Nc1ccccc1)OCCN1C(=O)CCC12CCC(c1ccccc1)CC2 (configuration not stated),3.1,5.5,0.8,·,-3.1
COc1cc(-n2c(N)c(C(=O)NCc3ccco3)c3nc4ccccc4nc32)cc(OC)c1OC,-1.1,11.0,-1.9,9.3,-2.3
CC(C)CN1C(=O)[C@]2(CC(=O)N(C)C2c2ccccc2)c2cc(-n3cc(C4=CCCCC4)nn3)ccc21 (some centres not stated),-0.8,3.6,-2.0,·,-1.2
O=C(Nc1cccc(S(=O)(=O)N2CCCC2)c1)c1ccncc1,8.4,10.2,-0.6,7.8,0.9
C[C@H](O)[C@@H]1CN2CCc3c([nH]c4cccc(-c5ccccc5)c34)[C@@H]2C[C@@H]1N(C)C(=O)Nc1ccccc1,-7.1,-2.6,-1.4,·,-2.2
C[C@H](O)[C@@H]1C(=O)N2CCc3c([nH]c4c(-c5ccc6c(c5)OCO6)cccc34)[C@@H]2C[C@@H]1N(C)C(=O)c1ccccc1F,4.1,-3.4,-3.9,·,1.0
COC(=O)c1ccc2nc(-c3cccc(Cl)c3)c(Cc3cccc(Cl)c3)n2c1,5.2,9.7,0.8,·,23.1*
COc1ccc(CNC(=O)c2cccc3c2C(=O)N(Cc2cccnc2)C3)cc1,0.3,-2.2,0.6,-1.8,0.5
CC(C)c1ccc(-c2c(C#N)c(N)nc(SCC(=O)N3CCCCC3)c2C#N)cc1,3.4,-6.2,1.3,46.6*,2.8
CCC1CCCCN1CCNC(=O)CCS(=O)(=O)c1ccc(Br)cc1 (configuration not stated),6.0,-11.7,0.8,-3.8,24.8*
COc1cc2c[n+](C)c3c4ccccc4ccc3c2cc1OC,65.9*,-0.5,4.1,·,-4.7
Cc1cc(C)c(S(=O)(=O)/N=C2/C=C(Sc3ncn[nH]3)C(=O)c3ccccc32)cc1C,-7.1,66.5*,42.0*,-10.7,6.6
COc1ccc(-n2nc(C(=O)NCc3ccco3)c3c4ccccc4n(C)c3c2=O)cc1,-2.0,-1.0,-3.9,22.7,30.5*
Cc1ccc(Cn2c(=N)c(C(=O)NCc3ccco3)cc3c(=O)n4ccccc4nc32)cc1,0.1,-2.6,5.6,63.4*,-2.5
CCOC(=O)C1CCN(C(=O)CSc2nccc(C)n2)CC1,-4.2,-4.3,-3.8,7.8,64.5*
CN(/N=C/c1ccc(-c2ccc([N+](=O)[O-])cc2)o1)c1ccccc1,2.7,-14.6,4.4,55.1*,1.3
O=C(O)CC(C(=O)O)N1C(=O)/C(=C/c2ccc(-c3nc4ccccc4s3)o2)SC1=S (configuration not stated),34.4*,12.8,53.2*,7.8,79.1*
CC(=O)OCC(=O)N1CCN(C(=O)C(=O)c2cccc(C(F)(F)F)c2)CC1,1.1,-4.9,-3.8,·,2.0
O=C(O)C1Nc2ccc(OC(F)(F)F)cc2C2C=CCC12 (configuration not stated),·,·,·,-0.3,·
SMILES,MBD2 inh,TDP2 inh,LEDGF integ inh,HCV core dimer,UHRF1 binding
COc1ccc2cc3[n+](cc2c1OC)CCc1cc2c(cc1-3)OCO2,-15.3,-5.9,-0.2,-4.2,23.4*!
CCOC(=O)C1=C(C)NC(=O)NC1c1c(C)nn(-c2ccccc2)c1Cl (configuration not stated),9.6,5.2,0.9,-1.0,12.5
Brc1ccc(CN2CCSCC2)cc1,-5.5,-7.0,0.3,0.3,2.9
CCOC(=O)CCCCC(=O)c1[nH]c(=O)[nH]c1CSc1nc(-c2ccccc2)c(C#N)c(=O)[nH]1,-0.9,16.2,15.1*,-1.5,-2.2
Cc1ccc(S(=O)(=O)N2CCOCCOCCOCCOCCOCC2)cc1,-3.5,-12.2,-3.1,-9.6,3.2
COC1(OC)C(/C=C/c2ccc(C)cc2)C(C#N)(C#N)C1(OC)OC (configuration not stated),8.5,3.5,0.6,-1.5,21.1*
CCCCN(C(=O)c1cccc(C)c1)c1c(N)n(CCC)c(=O)[nH]c1=O,-5.4,-2.0,-0.9,-13.8,2.2
COc1ccc(-c2cc(C(=O)Nc3ccc(S(=O)(=O)Nc4onc(C)c4C)cc3)c3ccccc3n2)cc1,2.7,4.8,60.2*,14.9,2.6
C=CCN(CC#Cc1ccccc1)Cc1ccc2c(c1)OCO2,-2.6,-2.8,-0.3,·,-1.3
COc1cc(NC(=O)CSc2nnnn2Cc2ccc3c(c2)OCO3)cc(OC)c1,13.0,4.1,4.0,-6.9,23.8*
Cc1ccc(-c2csc(NCCn3c(-c4ccncc4)nc4cc(C(F)(F)F)ccc43)n2)cc1,-0.5,-7.9,-3.0,·,2.8
Cc1nn(-c2ccc(F)cc2)c(Cl)c1/C=N/NC(=O)c1cccs1,3.5,-1.4,1.3,0.1,-2.5
Cc1nc(Nc2cccc(C(F)(F)F)c2)nc2c1C(=O)CC(C)C2 (configuration not stated),-5.5,-3.1,-2.5,8.6,-3.4
Cc1ccc(-c2nc3ccc(Br)cn3c2Cc2ccccc2)cc1,4.3,7.9,-0.6,·,18.5
C[C@H](O)[C@@H]1CN2CCc3ccc(N4CCOCC4)cc3[C@@H]2C[C@@H]1N(C)C(=O)c1cccc(Cl)c1,-4.2,3.3,-1.2,·,-2.9
Cc1cc(C(=O)COC(=O)c2ccc(NC(=O)CC#N)cc2)c(C)n1CCc1ccc(F)cc1,2.2,4.5,-0.9,·,1.2
C=CCN1[C@@H](C)COc2cc(N3CCCC3)ccc2S1(=O)=O,1.4,-1.8,0.3,·,0.5
CC(=O)c1ccc(NC(=O)[C@@]2(CC(=O)O)CC(/C=C/c3ccccc3)=NO2)cc1,-1.8,-5.1,-1.9,·,53.5*
O=C(CCCN1C(=O)S/C(=C/C=C/c2ccccc2)C1=O)Nc1ccc(C(=O)O)cc1,0.9,12.2,-0.9,14.3,2.2
CCCCn1c(SCC(=O)Nc2cc(C)on2)nc2ccccc2c1=O,0.8,-3.0,3.6,73.2*,1.3
Cc1cc(C=O)c(C)n1-c1cccc(C(=O)O)c1,4.5,6.4,1.8,0.0,8.4
